The format of series [1] is in vivo. The note with it: rat, plasma, po, 10.39 g/kg/day.
Another series concerns Adr-induced arrhythmias. Put plainly: Adr-induced arrhythmia in rats, electrocardiography. It is filed as in vivo, rat. To be noted: prophylactic administration, rats with Adr-induced arrhythmia; Fig. 5. In short, it runs like this: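 Rats (8 per group) got test compound intragastrically once daily for 14 days (5.19, 10.39 or 20.77 g/kg/d), metoprolol tartrate […], or saline 5 mL/kg/d. 30 min after the last dose, rats were anaesthetised i.p. with 0.6 % nembutal (30 mg/kg) and lead II ECG recorded at 50 mm/s. Adrenaline was given by tail vein as cumulative boluses (8, 16, 32, 64, 128) at 10-min intervals or until death. Read-outs were QRS duration and QTc = QT/√RR, as mean ± s.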

Structures can show the parent of a compound that is named as a salt.

The values that follow come from PMC11381611 (Heliyon, 2024).

In series [1], `COc1cc2c(cc1OC)[C@@H]1Cc3ccc(OC)c(OC)c3CN1CC2` [tetrahydropalmatine] showed an AUC(0-inf) of 881 ± 47.2 ng·h/mL, an AUC(0-t) of 849 ± 54.3 ng·h/mL, a maximum concentration (Cmax) of 421 ± 97.7 ng/mL and an MRT inf of 3.66 ± 0.54 h. In addition, in series [1], the MRT last worked out at 2.91 ± 0.54 h and the half-life was 3.26 ± 1.13 h.

On to `COCCc1ccc(OCC(O)CNC(C)C)cc1` (centres unmarked) [Meto, metoprolol tartrate], for which, in the series with Adr-induced arrhythmias, the QRS interval result is listed as “no significant effect” and the QTc interval result is given as “shortened”.

As for `COc1ccc2cc3[n+](cc2c1OC)CCc1cc2c(cc1-3)OCO2` [berberine], in series [1], the AUC(0-inf) is 162 ± 12.8 ng·h/mL, the AUC(0-t) was 91.1 ± 52.9 ng·h/mL, the peak level (Cmax) was 30.9 ± 28.6 ng/mL and the MRT inf stood at 14.7 ± 7.88 h. In series [1], this compound showed an MRT last of 4.26 ± 0.61 h and a half-life of 11.9 ± 5 h.

In series [1], `C[n+]1cccc(C(=O)[O-])c1` [trigonelline] yielded an AUC(0-inf) of 3890 ± 60.4 ng·h/mL, an AUC(0-t) of 3860 ± 46.4 ng·h/mL, a Cmax of 1170 ± 39.8 ng/mL and a mean residence time (MRT inf) of 4.53 ± 0.33 h. Further, in series [1], the MRT last turned out to be 4.18 ± 0.19 h and the half-life was 2.58 ± 0.24 h.

For the compound `COc1ccc(-c2cc(=O)c3c(OC)c(OC)c(OC)c(OC)c3o2)cc1OC` [nobiletin], in series [1], the AUC(0-inf) came out at 9921 ± 87.6 ng·h/mL, the AUC(0-t) is 9892 ± 40.7 ng·h/mL, the peak level (Cmax) was 2869 ± 22.6 ng/mL and the MRT inf came out at 3.28 ± 0.19 h. In series [1], this compound had an MRT last of 3.24 ± 0.11 h and a half-life of 6.32 ± 0.89 h.

In series [1], `O=C(O)/C=C/c1ccccc1` [cinnamic acid] returned a total exposure AUC(0-inf) of 7693 ± 68.4 ng·h/mL, an AUC(0-t) of 2010 ± 73.3 ng·h/mL, a Cmax of 800 ± 142 ng/mL and an MRT inf of 2.48 ± 2.81 h. In addition, in series [1], the MRT last amounted to 2.64 ± 1.31 h and the half-life was 4.78 ± 1.67 h.

`O=c1c(-c2ccc(O)cc2)coc2c([C@@H]3O[C@H](CO)[C@@H](O)[C@H](O)[C@H]3O)c(O)ccc12` [puerarin]: in series [1], the AUC(0-inf) was 615 ± 87.4 ng·h/mL, the AUC(0-t) stood at 603 ± 69.4 ng·h/mL, the Cmax was 145 ± 17 ng/mL and the mean residence time (MRT inf) stood at 4.76 ± 1.55 h. In addition, in series [1], the MRT last came to 4.19 ± 0.83 h and the half-life is 7.06 ± 4.39 h.

In the case of `O=C1C[C@@H](c2ccc(O[C@@H]3O[C@H](CO)[C@@H](O)[C@H](O)[C@H]3O)cc2)Oc2cc(O)ccc21` [liquiritin], in series [1], the AUC(0-inf) amounted to 747 ± 83.6 ng·h/mL, the exposure AUC(0-t) amounted to 708 ± 49.2 ng·h/mL, the Cmax came to 142 ± 8.69 ng/mL and the MRT inf stood at 10.7 ± 5.65 h. For the same compound, in series [1], the MRT last worked out at 6.75 ± 0.84 h and the half-life is 7.14 ± 2.06 h.

The AUC(0-inf) is total exposure, with the tail of the curve extrapolated. A high value points to more exposure. A word on the AUC(0-t): it is exposure summed from dosing to a finite time, without extrapolation to infinity. The low end stands for less exposure, the high end for more exposure. Broadly, the Cmax is the maximum level reached in the sampled fluid or tissue. Usually MRT inf stands for the average time that molecules of a dose stay in the body. In general, MRT last refers to a mean duration of stay, worked out from the concentration-time curve. As a reminder, the half-life is the time in which the quantity being followed falls by half. Read a low half-life as rapid decline.
